Results: ChEMBL document CHEMBL3351359, “Design and synthesis of novel 2,4-diaryl-5H-indeno[1,2-b]pyridine derivatives, and their evaluation of topoisomerase inhibitory activity and cytotoxicity” (Bioorg Med Chem, 2015)

How the values were obtained:
[1] = biological target: T1, DNA topoisomerase 1 (Homo sapiens) (UniProt P11387); experiment: Inhibition of human recombinant topoisomerase-1 assessed as conversion of super-coiled plasmid DNA pBR322 to relaxed DNA at 100 uM after 30 mins by ethidium bromide staining-based agarose gel electrophoresis (reference value: 51.5%)
T1 sequence (whole entry): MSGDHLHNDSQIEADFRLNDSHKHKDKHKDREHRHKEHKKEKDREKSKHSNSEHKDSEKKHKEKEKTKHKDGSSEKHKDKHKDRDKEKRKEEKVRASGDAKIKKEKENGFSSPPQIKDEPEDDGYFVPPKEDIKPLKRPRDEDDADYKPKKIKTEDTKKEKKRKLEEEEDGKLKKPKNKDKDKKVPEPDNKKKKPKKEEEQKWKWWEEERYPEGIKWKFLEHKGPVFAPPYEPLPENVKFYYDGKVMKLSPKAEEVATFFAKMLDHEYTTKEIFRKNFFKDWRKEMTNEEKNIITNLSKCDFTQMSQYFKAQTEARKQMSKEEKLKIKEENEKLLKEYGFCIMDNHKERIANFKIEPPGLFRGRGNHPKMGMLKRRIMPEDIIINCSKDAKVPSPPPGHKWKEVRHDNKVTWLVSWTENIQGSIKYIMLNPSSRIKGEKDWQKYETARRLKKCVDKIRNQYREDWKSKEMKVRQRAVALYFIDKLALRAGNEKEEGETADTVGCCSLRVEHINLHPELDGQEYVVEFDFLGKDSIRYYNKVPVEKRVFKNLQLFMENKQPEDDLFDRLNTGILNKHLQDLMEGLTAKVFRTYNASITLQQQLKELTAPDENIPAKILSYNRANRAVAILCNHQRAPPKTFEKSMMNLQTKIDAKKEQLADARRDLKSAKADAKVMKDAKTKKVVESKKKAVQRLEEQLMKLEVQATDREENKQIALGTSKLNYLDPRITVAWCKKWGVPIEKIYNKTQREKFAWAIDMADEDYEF
Procedure, shortened: (§1)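 Relaxation of supercoiled pBR322 (100 ng) by 0.4 units recombinant human topo I, with or without compound (20 mM DMSO stocks), for 30 min at 37 °C. Buffer: 10 mM Tris-HCl pH 7.9, 150 mM NaCl, 0.1% BSA, 1 mM spermidine, 5% glycerol. Stopped with sarcosyl. Run on 1% agarose in TAE at 15 V for 7 h, stained with ethidium bromide, bands quantified under UV.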

[2] = biological target: T1, DNA topoisomerase 1 (Homo sapiens); experiment: Inhibition of human recombinant topoisomerase-1 assessed as conversion of super-coiled plasmid DNA pBR322 to relaxed DNA at 100 uM after 30 mins by ethidium bromide staining-based agarose gel electrophoresis relative to camptothecin
[3] = biological target: DNA topoisomerase 2-alpha (Homo sapiens) (UniProt P11388); experiment: Inhibition of human recombinant topoisomerase-2 alpha assessed as conversion of super-coiled plasmid DNA pBR322 to relaxed DNA at 100 uM after 30 mins by ethidium bromide staining-based agarose gel electrophoresis (reference value: 83.7%)
Sequence of DNA topoisomerase 2-alpha (Homo sapiens) (P11388 whole entry): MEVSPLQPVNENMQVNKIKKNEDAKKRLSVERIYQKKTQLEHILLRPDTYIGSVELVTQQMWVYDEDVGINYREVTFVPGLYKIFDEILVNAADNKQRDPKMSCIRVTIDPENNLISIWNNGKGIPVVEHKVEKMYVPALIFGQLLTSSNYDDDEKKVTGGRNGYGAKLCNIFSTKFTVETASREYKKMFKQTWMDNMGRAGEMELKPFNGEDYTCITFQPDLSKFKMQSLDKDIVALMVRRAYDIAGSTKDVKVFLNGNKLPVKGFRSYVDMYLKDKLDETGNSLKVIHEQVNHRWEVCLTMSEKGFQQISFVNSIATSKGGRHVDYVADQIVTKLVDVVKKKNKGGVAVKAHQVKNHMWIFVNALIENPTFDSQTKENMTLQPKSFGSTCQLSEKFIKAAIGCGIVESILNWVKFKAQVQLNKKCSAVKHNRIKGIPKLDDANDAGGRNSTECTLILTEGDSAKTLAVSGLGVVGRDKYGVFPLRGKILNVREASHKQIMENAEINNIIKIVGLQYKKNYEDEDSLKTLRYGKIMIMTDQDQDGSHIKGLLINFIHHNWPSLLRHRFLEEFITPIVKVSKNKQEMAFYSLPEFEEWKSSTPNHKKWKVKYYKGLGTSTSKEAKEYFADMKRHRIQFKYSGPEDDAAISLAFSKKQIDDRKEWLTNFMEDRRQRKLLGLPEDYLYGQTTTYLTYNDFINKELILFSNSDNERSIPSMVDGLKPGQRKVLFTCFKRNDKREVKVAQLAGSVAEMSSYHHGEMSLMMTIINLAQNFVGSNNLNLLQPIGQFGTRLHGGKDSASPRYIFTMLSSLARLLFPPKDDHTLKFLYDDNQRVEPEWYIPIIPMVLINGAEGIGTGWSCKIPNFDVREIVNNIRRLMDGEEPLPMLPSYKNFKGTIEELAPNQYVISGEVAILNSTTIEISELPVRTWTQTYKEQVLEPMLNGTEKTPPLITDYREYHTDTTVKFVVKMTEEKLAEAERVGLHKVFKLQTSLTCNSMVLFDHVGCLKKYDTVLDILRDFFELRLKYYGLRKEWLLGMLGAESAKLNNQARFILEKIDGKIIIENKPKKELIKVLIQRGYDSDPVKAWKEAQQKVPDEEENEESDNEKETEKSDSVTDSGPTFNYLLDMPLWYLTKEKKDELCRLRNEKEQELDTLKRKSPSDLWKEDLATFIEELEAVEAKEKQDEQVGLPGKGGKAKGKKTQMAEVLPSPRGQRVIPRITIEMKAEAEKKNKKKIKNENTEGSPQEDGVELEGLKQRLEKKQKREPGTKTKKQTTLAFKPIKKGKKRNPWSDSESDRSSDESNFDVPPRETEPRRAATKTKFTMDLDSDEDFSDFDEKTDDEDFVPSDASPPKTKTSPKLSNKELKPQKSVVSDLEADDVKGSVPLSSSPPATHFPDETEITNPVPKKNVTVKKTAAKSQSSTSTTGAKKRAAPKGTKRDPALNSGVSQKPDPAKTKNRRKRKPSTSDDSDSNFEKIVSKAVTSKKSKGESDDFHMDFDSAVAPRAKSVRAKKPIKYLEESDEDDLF
Procedure, shortened: (§2)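 Supercoiled pBR322 (200 ng) incubated with 1 unit human topo IIα, with or without compound, for 30 min at 30 °C. Buffer: 10 mM Tris-HCl pH 7.9, 50 mM NaCl, 5 mM MgCl2, 1 mM EDTA, 1 mM ATP, 15 μg/mL BSA. Stopped with EDTA. Run on 1% agarose in TAE at 25 V for 4 h, stained with ethidium bromide, supercoiled DNA quantified under UV.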

[4] = biological target: DNA topoisomerase 2-alpha (Homo sapiens) (UniProt P11388); experiment: Inhibition of human recombinant topoisomerase-2 alpha assessed as conversion of super-coiled plasmid DNA pBR322 to relaxed DNA at 20 uM after 30 mins by ethidium bromide staining-based agarose gel electrophoresis (reference value: 42.1%); procedure, shortened: as §2
[5] = biological target: DNA topoisomerase 2-alpha (Homo sapiens) (UniProt P11388); experiment: Inhibition of human recombinant topoisomerase-2 alpha assessed as conversion of super-coiled plasmid DNA pBR322 to relaxed DNA at 100 uM after 30 mins by ethidium bromide staining-based agarose gel electrophoresis relative to etoposide
MCF7 = experiment: Cytotoxicity against human MCF7 cells after 2 days by CCK-8 assay; assay type: functional, cell-based; conditions: MCF7, 48 h
Procedure, shortened: (§3)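 Cells seeded at 2~4 × 10^4 per well, grown overnight in medium with 10% FBS at 37 °C, 5% CO2. On day 2, after 4 h FBS starvation, medium replaced with medium containing graded compound concentrations. On day 4, CCK-8 added for 4 h, then absorbance read at 450 nm. IC50 from four-parameter logistic fit. Mean ± S.D. of three experiments, each run in triplicate.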

HeLa = experiment: Cytotoxicity against human HeLa cells after 2 days by CCK-8 assay; assay type: functional, cell-based; conditions: 48 h; procedure, shortened: as §3
DU-145 = experiment: Cytotoxicity against human DU145 cells after 2 days by CCK-8 assay; assay type: functional, cell-based; conditions: DU-145, 48 h; procedure, shortened: as §3
[6] = Cytotoxicity against human HCT15 cells after 2 days by CCK-8 assay; assay type: functional, cell-based; conditions: HCT-15, 48 h; procedure, shortened: as §3
[7] = biological target: T1, DNA topoisomerase 1 (Homo sapiens); experiment: Inhibition of human recombinant topoisomerase-1 assessed as conversion of super-coiled plasmid DNA pBR322 to relaxed DNA at 100 uM after 30 mins by ethidium bromide staining-based agarose gel electrophoresis (reference value: 62.9%); procedure, shortened: as §1
[8] = biological target: DNA topoisomerase 2-alpha (Homo sapiens) (UniProt P11388); experiment: Inhibition of human recombinant topoisomerase-2 alpha assessed as conversion of super-coiled plasmid DNA pBR322 to relaxed DNA at 100 uM after 30 mins by ethidium bromide staining-based agarose gel electrophoresis (reference value: 87.8%); procedure, shortened: as §2
[9] = biological target: DNA topoisomerase 2-alpha (Homo sapiens) (UniProt P11388); experiment: Inhibition of human recombinant topoisomerase-2 alpha assessed as conversion of super-coiled plasmid DNA pBR322 to relaxed DNA at 20 uM after 30 mins by ethidium bromide staining-based agarose gel electrophoresis (reference value: 46.7%); procedure, shortened: as §2
[10] = biological target: T1, DNA topoisomerase 1 (Homo sapiens); experiment: Inhibition of human recombinant topoisomerase-1 assessed as conversion of super-coiled plasmid DNA pBR322 to relaxed DNA at 100 uM after 30 mins by ethidium bromide staining-based agarose gel electrophoresis (reference value: 45.2%); procedure, shortened: as §1
[11] = biological target: DNA topoisomerase 2-alpha (Homo sapiens) (UniProt P11388); experiment: Inhibition of human recombinant topoisomerase-2 alpha assessed as conversion of super-coiled plasmid DNA pBR322 to relaxed DNA at 100 uM after 30 mins by ethidium bromide staining-based agarose gel electrophoresis (reference value: 32.4%); procedure, shortened: as §2
[12] = biological target: T1, DNA topoisomerase 1 (Homo sapiens); experiment: Inhibition of human recombinant topoisomerase-1 assessed as conversion of super-coiled plasmid DNA pBR322 to relaxed DNA at 20 uM after 30 mins by ethidium bromide staining-based agarose gel electrophoresis (reference value: 25.9%); procedure, shortened: as §1

Row | Ratio [2] | Ratio [5] | SMILES | IC50 (MCF7) | IC50 (DU-145) | IC50 [6] | other results
1 | < 0.2 | 1 | c1coc(-c2cc(-c3ccsc3)nc3c2Cc2ccccc2-3)c1 | > 50 µM | > 50 µM | 31.6 µM | inhibition [1]: 2.8%; inhibition [3]: 84.1%; inhibition [4]: 68.5%; IC50 (HeLa): > 50 µM
2 | 1.15 | < 0.2 | c1ccc(-c2cc(-c3ccccn3)nc3c2oc2ccccc23)cc1 | – | – | – | –
3 | – | – | c1ccc(-c2cc(-c3ccsc3)nc3c2Cc2ccccc2-3)nc1 | > 50 µM | > 50 µM | > 50 µM | inhibition [7]: 3.5%; inhibition [8]: 3.2%
4 | – | – | c1ccc(-c2cc(-c3cccs3)nc3c2Cc2ccccc2-3)cc1 | > 50 µM | > 50 µM | > 50 µM | inhibition [7]: 5.8%; inhibition [8]: 56%; inhibition [9]: 0%
5 | 1.42 | 0.9 | c1ccc2c(c1)OCc1c(-c3ccsc3)cc(-c3ccsc3)nc1-2 | – | – | – | –
6 | < 0.2 | 1.14 | c1csc(-c2cc(-c3ccsc3)c3c(n2)-c2ccccc2C3)c1 | > 50 µM | > 50 µM | > 50 µM | inhibition [7]: 10.1%; inhibition [8]: 100%; inhibition [9]: 0%
7 | 1.2 | 0.89 | c1coc(-c2cc(-c3ccoc3)c3c(n2)-c2ccccc2OC3)c1 | – | – | – | –
8 | 1.36 | < 0.2 | c1cncc(-c2cc(-c3ccoc3)c3c(n2)-c2ncccc2CC3)c1 | – | – | – | –
9 | 1.25 | < 0.2 | c1ccc(-c2cc(-c3ccco3)c3c(n2)-c2ncccc2CC3)nc1 | – | – | – | –
10 | – | – | c1ccc(-c2cc(-c3ccsc3)c3c(n2)-c2ccccc2C3)nc1 | – | – | – | inhibition [7]: 1.1%; inhibition [8]: 15%
11 | – | – | c1ccc(-c2cc(-c3ccco3)c3c(n2)-c2ccccc2C3)nc1 | – | – | – | inhibition [10]: 0.6%; inhibition [11]: 17.7%
12 | – | – | c1ccc(-c2cc(-c3ccccn3)c3c(n2)-c2ccccc2C3)nc1 | – | – | – | inhibition [10]: 6.2%; inhibition [11]: 10.2%
13 | < 0.2 | 0.83 | c1ccc(-c2cc(-c3ccsc3)nc3c2Cc2ccccc2-3)cc1 | > 50 µM | > 50 µM | > 50 µM | inhibition [7]: 0.5%; inhibition [8]: 72.5%; inhibition [9]: 0%
14 | 0.49 | < 0.2 | c1cncc(-c2cc(-c3ccncc3)c3c(n2)-c2ccsc2CC3)c1 | – | – | – | –
15 | – | 1.24 | c1ccc(-c2cc(-c3ccco3)c3oc4ccccc4c3n2)cc1 | – | – | – | fold change (FC) [2]: < 0.2
16 | – | – | COc1cccc2c1C(=O)c1c(O)c3c(c(O)c1C2=O)C[C@@](O)(C(=O)CO)C[C@@H]3O[C@H]1C[C@H](N)[C@H](O)[C@H](C)O1 [DOXORUBICIN] | 0.4 µM | – | 1.08 µM | –
17 | – | – | c1ccc(-c2cc(-c3ccoc3)c3c(n2)-c2ccccc2C3)nc1 | – | – | – | inhibition [10]: 8.6%; inhibition [11]: 17.5%
18 | 1.58 | < 0.2 | c1ccc(-c2cc(-c3cccnc3)nc3c2COc2ccccc2-3)nc1 | – | – | – | –

Row | Ratio [2] | Ratio [5] | SMILES | IC50 (MCF7) | IC50 (DU-145) | IC50 [6] | other results
19 | – | – | c1ccc(-c2cc(-c3ccccn3)nc3c2Cc2ccccc2-3)cc1 | – | – | – | inhibition [10]: 0%; inhibition [11]: 12.3%
20 | – | – | CC[C@@]1(O)C(=O)OCc2c1cc1n(c2=O)Cc2cc3ccccc3nc2-1 [CAMPTOTHECIN] | 0.08 µM | 0.11 µM | 0.26 µM | –
21 | 0.53 | < 0.2 | c1csc(-c2cc(-c3ccoc3)c3c(n2)-c2ccccc2CC3)c1 | – | – | – | –
22 | < 0.2 | 1.19 | c1coc(-c2cc(-c3ccsc3)c3c(n2)-c2ccccc2C3)c1 | > 50 µM | > 50 µM | > 50 µM | inhibition [1]: 0%; inhibition [3]: 100%; inhibition [4]: 93%; IC50 (HeLa): > 50 µM
23 | – | – | c1ccc(-c2cc(-c3cccs3)nc3c2Cc2ccccc2-3)nc1 | 43.3 µM | > 50 µM | 9.63 µM | inhibition [7]: 4.5%; inhibition [8]: 18.1%
24 | – | – | COc1cc([C@@H]2c3cc4c(cc3[C@@H](O[C@@H]3O[C@@H]5CO[C@@H](C)O[C@H]5[C@H](O)[C@H]3O)[C@H]3COC(=O)[C@H]23)OCO4)cc(OC)c1O [ETOPOSIDE] | 0.73 µM | – | 1.1 µM | IC50 (HeLa): 1.26 µM
25 | 0.97 | < 0.2 | c1coc(-c2cc(-c3cccs3)nc3c2CCc2ccccc2-3)c1 | – | – | – | –
26 | 1.15 | < 0.2 | c1ccc(-c2cc(-c3cccnc3)c3c(n2)-c2ccsc2CC3)cc1 | – | – | – | –
27 | – | 1.11 | c1coc(-c2cc(-c3ccco3)c3oc4ccccc4c3n2)c1 | – | – | – | fold change (FC) [2]: 0.6
28 | – | – | c1ccc(-c2cc(-c3cccs3)c3c(n2)-c2ccccc2C3)nc1 | 11 µM | 6.7 µM | 9.1 µM | inhibition [10]: 58.5%; inhibition [12]: 12%; inhibition [11]: 9%; IC50 (HeLa): 20.5 µM
29 | – | – | c1csc(-c2cc(-c3cccs3)c3c(n2)-c2ccccc2C3)c1 | > 50 µM | > 50 µM | > 50 µM | inhibition [7]: 4.7%; inhibition [8]: 9.8%
30 | < 0.2 | 1.15 | c1ccc2c(c1)Cc1c(-c3ccoc3)cc(-c3ccsc3)nc1-2 | > 50 µM | > 50 µM | 20.6 µM | inhibition [1]: 1.2%; inhibition [3]: 95.9%; inhibition [4]: 10.9%; IC50 (HeLa): > 50 µM
31 | 1.67 | 1.13 | c1ccc(-c2cc(-c3ccsc3)nc3c2COc2ccccc2-3)cc1 | – | – | – | –
32 | < 0.2 | 1.11 | c1ccc(-c2cc(-c3ccco3)nc3c2oc2ccccc23)cc1 | – | – | – | –
33 | < 0.2 | 1.19 | c1csc(-c2cc(-c3ccoc3)c3c(n2)-c2ccccc2C3)c1 | > 50 µM | 37.3 µM | 34.6 µM | inhibition [1]: 1.7%; inhibition [3]: 100%; inhibition [4]: 66.7%; IC50 (HeLa): > 50 µM
34 | < 0.2 | 1 | c1coc(-c2cc(-c3cccs3)c3c(n2)-c2ccccc2C3)c1 | > 50 µM | > 50 µM | 23.6 µM | inhibition [1]: 2%; inhibition [3]: 83.9%; inhibition [4]: 79.6%; IC50 (HeLa): > 50 µM
35 | – | – | c1csc(-c2cc(-c3ccsc3)nc3c2Cc2ccccc2-3)c1 | > 50 µM | > 50 µM | > 50 µM | inhibition [7]: 4.1%; inhibition [8]: 17.8%
